Laboratory results from ChEMBL document CHEMBL1138611, “Oxadiazolylindazole sodium channel modulators are neuroprotective toward hippocampal neurones” (J Med Chem, 2009).
The source made the active and inactive calls. The rule behind the calls is not given here.

Legend:
[1] = target: Nav1.5 (sodium channel protein type 5 subunit alpha) (Homo sapiens, UniProt Q14524); experiment: Inhibition of human Nav1.5 expressed in HEK293 cells assessed as change in membrane potential using MP-red voltage sensitive dye at 10 uM; assay type: cell-based; conditions: HEK293 cells expressing human Nav1.5
Summary of the method: (§1)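 Human Nav isoforms stably expressed in HEK293 cells with β1 subunit (Nav1.8 without β subunit), with tetrodotoxin sensitivity checked. Membrane potential change read with MP-red voltage-sensitive dye kit. Single-concentration screen at 10 µM gives percent inhibition as mean of duplicates, or an IC50 in µM where determined. Compounds come from 1 or 10 mM DMSO stocks diluted in assay buffer.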

Hippocampus [2] = experiment: Neuroprotective activity in Wistar rat hippocampal slices assessed as ATP concentration at 30 uM relative to tetrodotoxin; assay type: functional
[3] = target: Sodium channel protein type 9 subunit alpha (Homo sapiens) (UniProt Q15858); experiment: Inhibition of human Nav1.7 expressed in HEK293 cells assessed as change in membrane potential using MP-red voltage sensitive dye at 10 uM; assay type: cell-based; summary of the method: as §1
[4] = target: Sodium channel protein type 2 subunit alpha (Homo sapiens) (UniProt Q99250); conditions: HEK293, 100 uM
[5] = Displacement of [3H]BW202W92 from voltage-gated sodium channel in Wistar rat forebrain synaptosomes by liquid scintillation counting; assay type: subcellular, Brain
[6] = target: Sodium channel protein type 2 subunit alpha (Homo sapiens) (UniProt Q99250); conditions: HEK293, 30 uM
[7] = target: Sodium channel protein type 3 subunit alpha (Homo sapiens) (UniProt Q9NY46); experiment: Inhibition of human Nav1.3 expressed in HEK293 cells assessed as change in membrane potential using MP-red voltage sensitive dye at 10 uM; assay type: cell-based; summary of the method: as §1
[8] = target: Sodium channel protein type 2 subunit alpha (Homo sapiens) (UniProt Q99250); conditions: HEK293, 100 uM; remark: listed apart in the source
[9] = target: Sodium channel protein type 1 subunit alpha (Homo sapiens) (UniProt P35498); experiment: Inhibition of human Nav1.1 expressed in HEK293 cells assessed as change in membrane potential using MP-red voltage sensitive dye at 10 uM; assay type: cell-based; summary of the method: as §1
[10] = target: Sodium channel protein type 10 subunit alpha (Homo sapiens) (UniProt Q9Y5Y9); experiment: Inhibition of human Nav1.8 expressed in HEK293 cells assessed as change in membrane potential using MP-red voltage sensitive dye at 10 uM; assay type: cell-based; summary of the method: as §1
[11] = target: T1, Sodium channel protein type 8 subunit alpha (Homo sapiens, UniProt Q9UQD0); experiment: Inhibition of human Nav1.6 expressed in HEK293 cells assessed as change in membrane potential using MP-red voltage sensitive dye at 10 uM; assay type: cell-based; summary of the method: as §1
Target sequence in this assay (Q9UQD0 whole entry, looked up): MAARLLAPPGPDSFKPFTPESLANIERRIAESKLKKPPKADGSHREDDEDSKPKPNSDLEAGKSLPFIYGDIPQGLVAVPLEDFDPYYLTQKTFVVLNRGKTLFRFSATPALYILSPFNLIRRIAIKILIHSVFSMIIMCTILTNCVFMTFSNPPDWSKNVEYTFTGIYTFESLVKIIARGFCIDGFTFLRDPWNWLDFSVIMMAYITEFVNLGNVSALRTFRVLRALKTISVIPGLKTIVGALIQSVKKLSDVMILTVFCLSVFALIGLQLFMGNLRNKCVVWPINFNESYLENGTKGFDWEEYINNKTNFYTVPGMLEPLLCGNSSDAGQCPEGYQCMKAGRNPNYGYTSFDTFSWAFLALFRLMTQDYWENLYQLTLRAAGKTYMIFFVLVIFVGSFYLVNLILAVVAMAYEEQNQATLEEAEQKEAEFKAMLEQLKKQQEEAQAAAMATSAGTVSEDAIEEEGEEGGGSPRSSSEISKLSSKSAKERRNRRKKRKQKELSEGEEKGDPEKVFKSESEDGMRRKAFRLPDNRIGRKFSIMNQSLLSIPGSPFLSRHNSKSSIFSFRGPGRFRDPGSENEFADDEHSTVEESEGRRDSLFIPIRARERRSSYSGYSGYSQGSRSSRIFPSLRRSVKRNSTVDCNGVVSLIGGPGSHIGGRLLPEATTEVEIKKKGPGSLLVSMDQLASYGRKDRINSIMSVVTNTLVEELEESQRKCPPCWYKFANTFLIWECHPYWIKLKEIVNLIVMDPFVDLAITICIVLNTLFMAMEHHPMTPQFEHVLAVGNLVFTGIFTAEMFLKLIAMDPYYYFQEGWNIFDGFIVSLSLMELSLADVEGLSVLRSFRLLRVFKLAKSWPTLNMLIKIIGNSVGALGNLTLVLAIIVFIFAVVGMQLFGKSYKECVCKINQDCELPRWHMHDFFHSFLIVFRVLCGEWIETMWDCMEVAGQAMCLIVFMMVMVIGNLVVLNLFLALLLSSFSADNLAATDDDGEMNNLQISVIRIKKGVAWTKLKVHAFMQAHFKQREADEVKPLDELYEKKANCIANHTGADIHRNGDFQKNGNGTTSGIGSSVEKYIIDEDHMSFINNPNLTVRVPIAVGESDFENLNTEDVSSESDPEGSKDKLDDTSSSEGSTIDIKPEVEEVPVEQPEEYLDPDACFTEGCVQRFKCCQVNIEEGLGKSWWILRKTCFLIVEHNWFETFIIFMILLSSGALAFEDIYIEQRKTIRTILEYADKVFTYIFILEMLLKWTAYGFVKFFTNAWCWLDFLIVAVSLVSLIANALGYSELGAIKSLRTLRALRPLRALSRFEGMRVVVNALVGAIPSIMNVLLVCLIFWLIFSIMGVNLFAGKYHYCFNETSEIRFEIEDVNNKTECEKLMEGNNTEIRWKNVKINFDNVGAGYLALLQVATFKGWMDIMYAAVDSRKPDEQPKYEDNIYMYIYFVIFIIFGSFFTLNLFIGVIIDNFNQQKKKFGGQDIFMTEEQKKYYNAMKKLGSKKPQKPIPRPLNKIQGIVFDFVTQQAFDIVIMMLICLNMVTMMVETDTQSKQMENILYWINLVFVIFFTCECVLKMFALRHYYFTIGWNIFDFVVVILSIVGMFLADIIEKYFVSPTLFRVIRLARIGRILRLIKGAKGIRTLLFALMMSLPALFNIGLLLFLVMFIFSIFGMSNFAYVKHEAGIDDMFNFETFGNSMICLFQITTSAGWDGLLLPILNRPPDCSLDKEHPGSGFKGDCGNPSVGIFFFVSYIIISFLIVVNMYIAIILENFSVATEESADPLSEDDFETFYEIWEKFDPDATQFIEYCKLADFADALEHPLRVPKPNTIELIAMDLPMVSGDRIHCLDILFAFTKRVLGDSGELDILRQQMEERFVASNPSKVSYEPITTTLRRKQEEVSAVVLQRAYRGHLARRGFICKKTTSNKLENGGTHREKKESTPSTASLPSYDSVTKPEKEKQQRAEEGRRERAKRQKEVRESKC

[12] = Inhibition of voltage-gated sodium channel in Wistar rat forebrain synaptosomes assessed as inhibition of [14C]guanidium ion flux; assay type: subcellular, Brain
[13] = target: Sodium channel protein type 4 subunit alpha (Homo sapiens) (UniProt P35499); experiment: Inhibition of human Nav1.4 expressed in HEK293 cells assessed as change in membrane potential using MP-red voltage sensitive dye at 10 uM; assay type: cell-based; summary of the method: as §1
[14] = target: Sodium channel protein type 2 subunit alpha (Homo sapiens) (UniProt Q99250); conditions: HEK293, 30 uM; remark: listed apart in the source
Cytochrome P450 1A2 = target: T2, Cytochrome P450 1A2 (Homo sapiens, UniProt P05177); experiment: Inhibition of human recombinant CYP1A2; assay type: ADME
T2 sequence (P05177 whole entry): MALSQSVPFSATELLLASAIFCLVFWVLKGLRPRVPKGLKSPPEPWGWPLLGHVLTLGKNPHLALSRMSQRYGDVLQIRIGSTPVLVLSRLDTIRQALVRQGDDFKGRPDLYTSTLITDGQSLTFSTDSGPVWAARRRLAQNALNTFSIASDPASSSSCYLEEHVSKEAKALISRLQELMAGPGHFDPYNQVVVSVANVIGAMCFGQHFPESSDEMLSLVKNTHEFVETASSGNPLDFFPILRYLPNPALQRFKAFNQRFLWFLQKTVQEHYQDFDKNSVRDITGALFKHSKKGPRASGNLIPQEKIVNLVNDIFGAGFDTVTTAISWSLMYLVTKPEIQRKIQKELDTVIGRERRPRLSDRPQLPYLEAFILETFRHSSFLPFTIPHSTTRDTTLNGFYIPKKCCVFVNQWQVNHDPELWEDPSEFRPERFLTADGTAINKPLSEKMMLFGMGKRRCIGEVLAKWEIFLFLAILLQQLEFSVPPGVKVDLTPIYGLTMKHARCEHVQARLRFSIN

Hippocampus [15] = experiment: Neuroprotective activity in Wistar rat hippocampal slices assessed as ATP concentration at 50 uM relative to tetrodotoxin; assay type: functional
Cytochrome P450 2D6 = Cytochrome P450 2D6 (Homo sapiens, UniProt P10635); experiment: Inhibition of human recombinant CYP2D6; assay type: ADME
[16] = target: T1, Sodium channel protein type 8 subunit alpha; experiment: Inhibition of human Nav1.6 expressed in HEK293 cells assessed as change in membrane potential using MP-red voltage sensitive dye; assay type: cell-based; summary of the method: as §1
Target sequence in this assay (Q9UQD0 whole entry): as the sequence (Q9UQD0 whole entry, looked up) above

[17] = target: T1, Sodium channel protein type 8 subunit alpha; experiment: Inhibition of human Nav1.6 expressed in HEK293 cells assessed as change in membrane potential at 50 uM by patch clamp technique; assay type: cell-based
Summary of the method: (§2)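 Automated parallel whole-cell patch clamp at room temperature on human Nav1.2 or Nav1.6 in HEK293 cells. Each exposure lasts 5 min, at 10 and 50 µM (lamotrigine on Nav1.2 at 30 and 100 µM), with two to four cells per concentration. Peak current inhibition is given as percent, mean of duplicate experiments (n = 2) unless noted otherwise.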
Target sequence in this assay (Q9UQD0 whole entry, looked up): as the sequence (Q9UQD0 whole entry, looked up) above

[18] = target: T1, Sodium channel protein type 8 subunit alpha; experiment: Use-dependent inhibition of human Nav1.6 expressed in HEK293 cells at 50 uM using double-pulse protocol by patch clamp technique; assay type: cell-based
Summary of the method: (§3)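 Human Nav1.2 or Nav1.6 in HEK293 cells, automated patch clamp at room temperature with 5 min exposure. Holding potential -80 mV, prepulse -120 mV, then P1 to 0 mV for 200 ms, 200 ms at -80 mV, and P2 to 0 mV for 20 ms, repeated at 0.1 Hz. Use-dependent inhibition I = (1 − P2T/P1T) × P1C/P2C × 100; mean of duplicates.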
Target sequence in this assay (Q9UQD0 whole entry, looked up): as the sequence (Q9UQD0 whole entry, looked up) above

[19] = target: Sodium channel protein type 2 subunit alpha (Homo sapiens) (UniProt Q99250); experiment: Inhibition of human Nav1.2 expressed in HEK293 cells assessed as change in membrane potential at 10 uM by patch clamp technique; assay type: cell-based; summary of the method: as §2
[20] = target: Sodium channel protein type 2 subunit alpha (Homo sapiens) (UniProt Q99250); experiment: Use-dependent inhibition of human Nav1.2 expressed in HEK293 cells at 10 uM using double-pulse protocol by patch clamp technique; assay type: cell-based; summary of the method: as §3
Rattus norvegicus = species: Rattus norvegicus; experiment: Inhibition of […] state of voltage-gated sodium channel in Sprague-Dawley rat hippocampal neurons at 30 uM using 300 ms conditioning voltage step to 0 mV followed by 15 ms period at -90 mV by paired pulse protocol; assay type: tissue-based; conditions: Hippocampus
Summary of the method: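 Paired-pulse protocol on dissociated P14-16 Sprague-Dawley rat hippocampal neurons, compound at 30 µM. A 300 ms conditioning step to 0 mV (P1), 15 ms at -90 mV, then a 10 ms test step to 0 mV (P2). Tonic inhibition at P1 compared with inhibition at P2 after slow inactivation develops.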

[21] = target: Sodium channel protein type 2 subunit alpha (Homo sapiens) (UniProt Q99250); experiment: Use-dependent inhibition of human Nav1.2 expressed in HEK293 cells at 50 uM using double-pulse protocol by patch clamp technique; assay type: cell-based; summary of the method: as §3
[22] = target: T1, Sodium channel protein type 8 subunit alpha; experiment: Use-dependent inhibition of human Nav1.6 expressed in HEK293 cells at 10 uM using double-pulse protocol by patch clamp technique; assay type: cell-based; summary of the method: as §3
Target sequence in this assay (Q9UQD0 whole entry, looked up): as the sequence (Q9UQD0 whole entry, looked up) above

[23] = target: T1, Sodium channel protein type 8 subunit alpha; experiment: Inhibition of human Nav1.6 expressed in HEK293 cells assessed as change in membrane potential at 10 uM by patch clamp technique; assay type: cell-based; summary of the method: as §2
Target sequence in this assay (Q9UQD0 whole entry, looked up): as the sequence (Q9UQD0 whole entry, looked up) above

[24] = target: Sodium channel protein type 2 subunit alpha (Homo sapiens) (UniProt Q99250); experiment: Inhibition of human Nav1.2 expressed in HEK293 cells assessed as change in membrane potential at 50 uM by patch clamp technique; assay type: cell-based; summary of the method: as §2

Chain of Sodium channel protein type 4 subunit alpha (Homo sapiens) (P35499 whole entry, looked up): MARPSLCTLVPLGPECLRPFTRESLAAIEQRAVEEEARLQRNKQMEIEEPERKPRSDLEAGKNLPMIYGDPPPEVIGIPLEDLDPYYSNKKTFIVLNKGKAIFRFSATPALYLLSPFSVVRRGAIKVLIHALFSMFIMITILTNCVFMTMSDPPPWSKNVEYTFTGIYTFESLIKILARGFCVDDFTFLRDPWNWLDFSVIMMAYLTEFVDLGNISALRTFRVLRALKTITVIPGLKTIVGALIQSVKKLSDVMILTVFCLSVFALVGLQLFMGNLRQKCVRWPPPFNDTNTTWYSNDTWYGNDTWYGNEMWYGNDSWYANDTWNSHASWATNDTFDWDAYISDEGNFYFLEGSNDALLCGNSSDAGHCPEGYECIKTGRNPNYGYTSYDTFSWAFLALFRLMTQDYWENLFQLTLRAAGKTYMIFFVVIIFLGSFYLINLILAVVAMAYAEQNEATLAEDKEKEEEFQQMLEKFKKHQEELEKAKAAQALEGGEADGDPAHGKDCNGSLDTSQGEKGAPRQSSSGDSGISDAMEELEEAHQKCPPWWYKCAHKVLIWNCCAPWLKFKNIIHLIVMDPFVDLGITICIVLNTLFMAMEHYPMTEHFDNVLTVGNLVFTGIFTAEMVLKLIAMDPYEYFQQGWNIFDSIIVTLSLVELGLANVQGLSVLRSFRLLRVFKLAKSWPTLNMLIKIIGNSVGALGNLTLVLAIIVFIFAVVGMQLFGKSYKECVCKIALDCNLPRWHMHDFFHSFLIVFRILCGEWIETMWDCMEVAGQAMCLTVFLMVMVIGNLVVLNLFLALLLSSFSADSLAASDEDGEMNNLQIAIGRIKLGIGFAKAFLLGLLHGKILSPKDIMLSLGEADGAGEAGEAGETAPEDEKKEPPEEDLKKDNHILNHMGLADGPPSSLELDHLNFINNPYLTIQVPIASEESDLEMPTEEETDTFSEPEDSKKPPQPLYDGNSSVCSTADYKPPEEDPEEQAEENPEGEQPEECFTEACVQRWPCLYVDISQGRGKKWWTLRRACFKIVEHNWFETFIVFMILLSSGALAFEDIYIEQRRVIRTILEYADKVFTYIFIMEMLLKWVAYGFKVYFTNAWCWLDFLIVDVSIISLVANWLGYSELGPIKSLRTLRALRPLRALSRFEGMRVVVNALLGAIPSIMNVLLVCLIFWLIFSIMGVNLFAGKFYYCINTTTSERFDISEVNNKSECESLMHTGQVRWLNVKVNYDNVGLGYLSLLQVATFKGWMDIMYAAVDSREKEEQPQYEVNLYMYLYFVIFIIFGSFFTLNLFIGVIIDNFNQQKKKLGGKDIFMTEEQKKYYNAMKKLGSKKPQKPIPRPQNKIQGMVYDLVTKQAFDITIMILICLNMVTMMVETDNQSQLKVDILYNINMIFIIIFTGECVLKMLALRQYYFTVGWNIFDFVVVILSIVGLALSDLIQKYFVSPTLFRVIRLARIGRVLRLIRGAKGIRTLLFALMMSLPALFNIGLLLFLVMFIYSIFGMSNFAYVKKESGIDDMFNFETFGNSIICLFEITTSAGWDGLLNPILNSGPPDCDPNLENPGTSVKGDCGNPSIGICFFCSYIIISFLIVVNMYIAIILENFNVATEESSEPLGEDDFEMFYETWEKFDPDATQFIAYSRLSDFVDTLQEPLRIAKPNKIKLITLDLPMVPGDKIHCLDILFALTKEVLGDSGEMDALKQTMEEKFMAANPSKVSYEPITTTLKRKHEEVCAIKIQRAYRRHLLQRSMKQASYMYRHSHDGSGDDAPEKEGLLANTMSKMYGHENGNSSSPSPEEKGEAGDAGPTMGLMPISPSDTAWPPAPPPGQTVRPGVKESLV
Chain of Cytochrome P450 2D6 (P10635 whole entry): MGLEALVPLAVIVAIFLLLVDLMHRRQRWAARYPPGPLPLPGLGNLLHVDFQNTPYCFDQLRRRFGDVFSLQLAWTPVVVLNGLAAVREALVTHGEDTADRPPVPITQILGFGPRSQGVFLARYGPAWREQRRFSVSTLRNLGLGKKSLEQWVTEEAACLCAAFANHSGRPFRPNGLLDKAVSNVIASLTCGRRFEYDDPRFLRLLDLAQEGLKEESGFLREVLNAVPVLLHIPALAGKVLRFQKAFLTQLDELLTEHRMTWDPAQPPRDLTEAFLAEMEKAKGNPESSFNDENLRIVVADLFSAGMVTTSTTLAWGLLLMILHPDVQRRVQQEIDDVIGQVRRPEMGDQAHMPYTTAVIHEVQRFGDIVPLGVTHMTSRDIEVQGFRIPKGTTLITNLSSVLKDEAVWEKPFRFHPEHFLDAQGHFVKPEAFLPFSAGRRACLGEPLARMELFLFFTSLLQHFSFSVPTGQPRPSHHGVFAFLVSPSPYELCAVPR

SMILES	IC50 [12] [µM]	IC50 (Cytochrome P450 1A2) [µM]	Activity (Hippocampus [15]) [%]	IC50 (Cytochrome P450 2D6) [µM]	other results
Nc1nnc(-c2cccc(Cl)c2Cl)c(N)n1 [LAMOTRIGINE]	219				inhibition at 10 µM [1]: 40%; Activity (Hippocampus [2]): 33%; inhibition [3]: 45%; inhibition [4]: 18.1%; IC50 [5]: 2.6 µM; inhibition [6]: 4.1%; inhibition [7]: 22%; inhibition [8]: 17%; inhibition [9]: 44%; inhibition [10]: 46%; inhibition [11]: 23%; inhibition [13]: 21%; inhibition [14]: 7.9%
NCc1noc(-c2n[nH]c3ccccc23)n1	2190	0.21	10	1	
NCc1noc(-c2nn(CCc3ccccc3)c3ccccc23)n1	35	0.034	49	1.32	
NCc1noc(-c2nn(Cc3ccccc3)c3ccccc23)n1	17.5	0.009	99	0.09	inhibition at 10 µM [1]: 48%; IC50 [16]: 0.66 µM; inhibition [17]: 40.9%; inhibition [18]: 18.7%; inhibition [3]: 59%; inhibition [19]: 6.6%; inhibition [20]: 1.9%; Activity (Rattus norvegicus): Active; IC50 [5]: 3.3 µM; inhibition [7]: 79%; inhibition [21]: 14.7%; inhibition [22]: 1.1%; inhibition [9]: 48%; inhibition [10]: 90%; inhibition [23]: 9.5%; inhibition [13]: 97%; inhibition [24]: 10.8%
Cc1cc(C)cc(Cn2nc(-c3nc(CN)no3)c3ccccc32)c1	15	0.062	43	3.73	
CC(C)(C)OC(=O)NCc1noc(-c2n[nH]c3ccccc23)n1	96	0.79	0	> 10	
NCc1noc(-c2c3ccccc3nn2Cc2cccc(Cl)c2)n1	24		17		IC50 [5]: 110 µM
CN1CCN(c2ncc(-c3cc(Cl)cc(Cl)c3Cl)c(N)n2)CC1 [SIPATRIGINE]					inhibition at 10 µM [1]: 97%; Activity (Hippocampus [2]): 57%; inhibition [17]: 43.4%; inhibition [18]: 63.2%; inhibition [3]: 67%; inhibition [19]: 21.6%; inhibition [20]: 40.1%; inhibition [7]: 61%; inhibition [21]: 84.6%; inhibition [22]: 37%; inhibition [9]: 55%; inhibition [10]: 76%; inhibition [11]: 70%; inhibition [23]: 10.4%; inhibition [13]: 97%; inhibition [24]: 75.2%
CC(=O)Nc1ccc(Cn2nc(-c3nc(CNC(=O)OC(C)(C)C)no3)c3ccccc32)cc1	15	5.92	47	13	
COc1ccc(S(=O)(=O)n2nc(-c3nc(CN)no3)c3ccccc32)cc1OC	102	> 10	2	2.9	
Cc1cccc(Cn2nc(-c3nc(CN)no3)c3ccccc32)c1	28	0.084	45	3.96	
CC(C)(C)OC(=O)NCc1noc(-c2nn(Cc3ccc4c(c3)OCO4)c3ccccc23)n1	1	4.86	0	3.3	
CC(C)(C)OC(=O)NCc1noc(-c2nn(Cc3ccc(-c4cn[nH]c4)cc3)c3ccccc23)n1	16		20	> 10	
NCc1noc(-c2c3ccccc3nn2CCc2ccccc2)n1	19	0.36	54	4.27	
CC(C)(C)OC(=O)NCc1noc(-c2nn(Cc3ccc(C(N)=O)cc3)c3ccccc23)n1	24		29	> 10	
